These results are taken from ChEMBL document CHEMBL3632461 (J Med Chem, 2015).

The structures appear in SMILES notation.

The nature of data set [1]: Volume of distribution at steady state in Beagle dog at 1 mg/kg, iv and 3 or 5 mg/kg, po. Type of data set: ADME, organism-based, Canis lupus familiaris. Conditions: in vivo, read-out: Vdss. The method in brief: (§1)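 Male mice, rats, dogs and cynomolgus monkeys, fasted overnight, fed after dosing. Intravenous dose 1 mg/kg in saline or 12% sulfobutyl ether β-cyclodextrin; oral arm 3 or 5 mg/kg in 0.5% methylcellulose. Steady-state volume derived from plasma concentration−time data; mean ± SD for n = 3, individual values for n = 2.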

The nature of data set [2]: Volume of distribution at steady state in Wistar rat at 1 mg/kg, iv and 3 or 5 mg/kg, po. Type of data set: ADME, organism-based. The settings on record: in vivo, read-out: Vdss. The method in brief:
as §1

A short description of data set [3]: Plasma clearance in Beagle dog at 1 mg/kg, iv and 3 or 5 mg/kg, po. Type of data set: ADME, organism-based, Canis lupus familiaris. The procedure, abridged:
(§2)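 Male CD-1 mice (25−35 g), cannulated Wistar-Han rats (250 g), beagle dogs (12 kg) and cynomolgus monkeys (7 kg), fasted overnight and fed 1.0 or 2.0 h after dosing. iv 1 mg/kg in saline or 12% sulfobutyl ether β-cyclodextrin; po 3 or 5 mg/kg in 0.5% methylcellulose. Parameters calculated from plasma concentration−time data; mean ± SD for n = 3, individual values for n = 2.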

Data set [4] in a line: Oral bioavailability in Wistar rat at 3 or 5 mg/kg. Type of data set: ADME, organism-based. The settings on record: in vivo. The procedure, abridged: (§3)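 Male CD-1 mice, Wistar-Han rats, beagle dogs and cynomolgus monkeys, fasted overnight and fed after dosing. Given po at 3 or 5 mg/kg in 0.5% methylcellulose, with an iv reference dose of 1 mg/kg. Bioavailability derived from plasma concentration−time data; mean ± SD (n = 3) or individual values (n = 2).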

A short description of data set [5]: Plasma clearance in Wistar rat at 1 mg/kg, iv and 3 or 5 mg/kg, po. Type of data set: ADME, organism-based. The procedure, abridged:
as §2

Data set [6] in a line: Oral bioavailability in Beagle dog at 3 or 5 mg/kg. Type of data set: ADME, organism-based, Canis lupus familiaris. The settings on record: in vivo. The method in brief: as §3
In data set [7] the target is T1, Myeloperoxidase (Homo sapiens) (UniProt P05164).
T1 sequence (whole entry): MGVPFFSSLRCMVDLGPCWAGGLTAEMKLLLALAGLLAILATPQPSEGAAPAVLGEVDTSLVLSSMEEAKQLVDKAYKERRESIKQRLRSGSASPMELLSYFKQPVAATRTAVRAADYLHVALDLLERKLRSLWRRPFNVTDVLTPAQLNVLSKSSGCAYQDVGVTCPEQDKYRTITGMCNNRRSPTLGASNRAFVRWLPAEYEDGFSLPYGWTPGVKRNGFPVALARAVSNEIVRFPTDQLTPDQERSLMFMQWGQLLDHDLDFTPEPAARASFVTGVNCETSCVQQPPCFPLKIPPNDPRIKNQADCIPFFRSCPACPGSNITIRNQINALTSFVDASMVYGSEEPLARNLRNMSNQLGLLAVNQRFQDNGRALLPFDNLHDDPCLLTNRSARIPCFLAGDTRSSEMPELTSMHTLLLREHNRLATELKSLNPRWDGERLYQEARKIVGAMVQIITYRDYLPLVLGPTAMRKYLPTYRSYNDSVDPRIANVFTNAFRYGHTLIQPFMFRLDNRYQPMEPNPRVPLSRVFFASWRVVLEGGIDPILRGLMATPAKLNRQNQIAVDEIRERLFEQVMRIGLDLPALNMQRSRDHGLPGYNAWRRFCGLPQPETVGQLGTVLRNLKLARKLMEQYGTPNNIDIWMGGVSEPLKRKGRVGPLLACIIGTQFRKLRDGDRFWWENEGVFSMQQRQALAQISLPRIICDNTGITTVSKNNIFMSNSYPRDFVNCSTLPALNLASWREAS
Description: Inhibition of peroxidase activity of MPO isolated from human polynuclear leukocytes using Amplex Red as substrate assessed as formation of resorufin by measuring ratio of Kinact to Ki measured every 20 secs by spectrophotometric analysis. The procedure, abridged: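 Enzyme purified from human polynuclear leukocytes. Buffer: 50 mM sodium phosphate pH 7.4, 150 mM NaCl, 1 mM DTPA, 2 μM H2O2, 30 μM Amplex Red, inhibitor or DMSO. Resorufin fluorescence (ex 530/em 580) read every 20 s at room temperature. Progress curves fitted for kobs at each concentration. kinact/KI derived from the kobs versus [I] fit or slope. Geometric mean of at least two experiments.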

A short description of data set [8]: Lipophilicity, log D of the compound at pH 7.4 by shake-flask method. Type of data set: physicochemical. Conditions: buffer.
Another data set has as its system Cynomolgus monkey. The data set can be described thus: In vivo inhibition of MPO in LPS-stimulated po dosed cynomolgous monkey administered 1 hr post LPS challenge measured after 2 hrs. Format: functional, organism-based. Conditions: Macaca fascicularis. The method in brief:
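Randomized crossover design in cynomolgus monkeys given iv LPS, then oral vehicle or compound (5, 20, 80 mg/kg) 1 h later. Heparinized plasma collected 2 h after dosing. Total MPO captured on anti-MPO antibody plates, plasma exchanged for drug-free medium, and residual activity read by Amplex Red peroxidation. EC₅₀ from a mixed-effect sigmoid model of exposure versus activity.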

Data set [9] can be described thus: Oral bioavailability in CD-1 mouse at 3 or 5 mg/kg. Format: ADME, organism-based. The settings on record: in vivo. The method in brief:
as §3

Another data set concerns the target T2, Cytochrome P450 2B6 (Homo sapiens, UniProt P20813).
T2 sequence (P20813 whole entry): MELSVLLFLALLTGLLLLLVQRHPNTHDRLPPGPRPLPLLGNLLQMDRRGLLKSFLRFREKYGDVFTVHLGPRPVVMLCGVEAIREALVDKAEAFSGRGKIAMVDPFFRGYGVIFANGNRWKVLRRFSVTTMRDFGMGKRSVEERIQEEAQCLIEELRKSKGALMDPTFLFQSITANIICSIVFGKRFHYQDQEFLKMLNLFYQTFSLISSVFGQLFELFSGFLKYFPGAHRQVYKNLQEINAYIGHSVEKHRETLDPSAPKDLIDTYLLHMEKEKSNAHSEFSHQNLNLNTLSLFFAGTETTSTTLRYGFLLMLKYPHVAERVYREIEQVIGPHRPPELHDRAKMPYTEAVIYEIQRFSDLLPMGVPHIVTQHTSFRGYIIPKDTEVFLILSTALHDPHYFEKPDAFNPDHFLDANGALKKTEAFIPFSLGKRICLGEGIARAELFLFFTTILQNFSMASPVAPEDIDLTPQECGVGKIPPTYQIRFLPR
Description: Time-dependent inhibition of CYP2B6 in human liver microsomes. Format: ADME. The procedure, abridged:
(§4)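 Time- and concentration-dependent CYP inhibition assessed by an IC₅₀ shift assay in human liver microsomes.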
A general note: Liver microsomes are a subcellular fraction often used to study metabolism.

Data set [10] concerns the target T3, Cytochrome P450 2C9 (Homo sapiens, UniProt P11712). The data set can be described thus: Reversible inhibition of CYP2C9 in human liver microsomes by LC-MS/MS analysis. Format: ADME. The procedure, abridged:
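Reversible inhibition of the major CYP enzymes tested in human liver microsomes using established protocols.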

Data set [11] deals with T3, Cytochrome P450 2C9. Description: Time-dependent inhibition of CYP2C9 in human liver microsomes. Type of data set: ADME. The method in brief: as §4
The test system of another data set is Hepatocyte. Description: Metabolic stability in cryopreserved human hepatocytes assessed as GSH adduct formation. Format: ADME, cell-based. The method in brief: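 Incubation in NADPH-supplemented human liver microsomes or cryopreserved human hepatocytes, examined for glutathione adduct formation.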
The nature of data set [12]: Elimination half life in CD-1 mouse at 1 mg/kg, iv and 3 or 5 mg/kg, po. Type of data set: ADME, organism-based. The settings on record: in vivo. The procedure, abridged:
as §2

T3 sequence (P11712 whole entry): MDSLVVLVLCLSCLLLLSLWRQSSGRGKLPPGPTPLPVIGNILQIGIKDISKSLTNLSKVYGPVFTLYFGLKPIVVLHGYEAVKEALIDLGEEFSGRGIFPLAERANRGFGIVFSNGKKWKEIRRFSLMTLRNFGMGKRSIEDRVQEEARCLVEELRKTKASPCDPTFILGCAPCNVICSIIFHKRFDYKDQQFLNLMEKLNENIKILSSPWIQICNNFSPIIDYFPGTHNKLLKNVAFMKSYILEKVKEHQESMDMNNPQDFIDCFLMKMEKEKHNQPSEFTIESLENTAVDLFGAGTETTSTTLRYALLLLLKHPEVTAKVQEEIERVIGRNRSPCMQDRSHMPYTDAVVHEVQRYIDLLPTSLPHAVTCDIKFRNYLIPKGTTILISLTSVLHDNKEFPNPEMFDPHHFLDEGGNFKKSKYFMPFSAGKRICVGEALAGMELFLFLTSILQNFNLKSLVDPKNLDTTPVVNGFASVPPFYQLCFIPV

As to `COc1ccc(-c2cc(=O)[nH]c(=S)n2CCN)c(OC)c1`, the values for the Vd in [1] and in [2] were 3.66 L/kg and 3.71 L/kg, respectively. Moreover, the clearance in [3] amounted to 13.4 mL/min/kg; in data set [5], 70.3 mL/min/kg. Also, the bioavailability in data set [4] came out at 91%; in data set [6], 84%. Moreover, the log(ratio) in data set [7] was found to be 4.13. The log distribution coefficient (logD) in [8] was -0.17.

Turning to `COc1ccc(-c2cc(=O)[nH]c(=S)n2CCO)c(OC)c1`, the Vd in data set [1] amounted to 1.33 L/kg; in data set [2], 0.82 L/kg. For the same molecule, the clearance in data set [3] turned out to be 11.9 mL/min/kg; in [5] it was 59.3 mL/min/kg. The figures for the bioavailability in [4] and in data set [6] were 8% and 16%, respectively. Moreover, in data set [7], the log(ratio) is 4.47. In [8], this molecule returned a logD of 1.1.

Consider `COc1ccc(OC)c(-c2cc(=O)[nH]c(=S)n2CC(N)=O)c1`, for which the results for the Vd in data set [1] and in [2] were 1.03 L/kg and 0.83 L/kg, respectively. Besides, the clearance was found to be 7.07 mL/min/kg in data set [3] and 37.6 mL/min/kg in data set [5]. Besides, the values for the bioavailability in data set [4] and in data set [6] were 61% and 100%, respectively. The log(ratio) in data set [7] turned out to be 4.09. Also, in [8], the logD was determined as 0.34.

For the molecule `COc1ccc(-c2cc(=O)[nH]c(=S)n2CC(N)=O)c(OC)c1`, the Vd is 0.3 L/kg in [1] and 1.23 L/kg in data set [2]. In addition, the figures for the clearance in data set [3] and in data set [5] were 1.31 mL/min/kg and 35.1 mL/min/kg, respectively. Also, the bioavailability in data set [4] is 76%; in data set [6], 31%. For the same molecule, the log(ratio) in data set [7] was found to be 4.03. Also, in data set [8], the logD amounted to 0.59.

As to `COc1ccc(Cl)cc1-c1cc(=O)[nH]c(=S)n1CC(N)=O` [PF-06282999], the EC50 with Cynomolgus monkey is 3.8 µM. The bioavailability in [9] is 100%; in data set [4], 86%; in [6], 75%. Also, the 50% inhibitory concentration (IC50) at Cytochrome P450 2B6, against Cytochrome P450 2C9 [10] and on Cytochrome P450 2C9 [11] was above 100 µM each time. For the same molecule, the figures for the Vd in data set [1] and in data set [2] were 0.54 L/kg and 2.13 L/kg, respectively. Moreover, the clearance in [3] worked out at 3.39 mL/min/kg; in data set [5], 41.8 mL/min/kg. Further, the Stability result with Hepatocyte is listed as “Stable”. Moreover, the logD in data set [8] stood at 0.81. In addition, the half-life in data set [12] was 81.6 min.

By bioavailability is commonly meant dose-corrected exposure relative to a reference, in per cent. As a reminder, the logD is lipophilicity at a set pH, counting ionised and neutral species. The term EC50 denotes the concentration giving half of the maximal effect. In general, IC50 refers to the midpoint of a concentration-inhibition curve. As a reminder, the half-life is the time in which the quantity being followed falls by half.
